Compounds with a hit are over-represented: about 4.2% of the library has one in this group of screens.
KCNQ1 inh – human KCNQ1 channel inhibition. P51787. CHO-K1 KCNQ1, FluxOR thallium flux fluorescence; hits give high values. B-score at 10 µM. actives 1.3% (n = 310,000). AID 2642;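 active = compounds whose thallium flux B-score, printed positive for inhibition, exceeds three library SD while starting fluorescence stays within three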;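 also: channel opened by potassium depolarization with thallium stimulus after 20 min compound exposure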
AI-2 QS modul – modulates the Vibrio harveyi AI-2 quorum sensing system; AID 2094; Vibrio harveyi JMH597 AI-2 luminescence/OD600 ratio, 9 h; hits give low values; strain lacks LuxN and CqsS sensors; 0 = neutral-control median; actives 0.4% (n = 300,000); activity change, % at 7.5 µM; in the data active = activity change below about -75%, passing the limit was not always enough; inconclusive = no clear call, values can overlap the other calls;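 also: luminescence divided by OD600 gain over 9 h not by final OD600 alone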
SUMO Mot1 rescue – inhibitors of SUMOylation pathway: yeast Mot1-301 growth rescue; S. cerevisiae Mot1-301 growth rescue, ATP luminescence, 38.5C; percent above DMSO median, 100 means doubled; growth rescue, % at 18.8 µM; actives 1% (n = 320,000);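 active = every valid replicate shows activation above 250% relative to neutral control wells; inactive = the rest, any valid replicate at or below 250%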;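 also: OY570 slx delta 5 strain wells were the positive control but not used for scaling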
hERG protect – shields human hERG channel from block by proarrhythmic agents; Q12809; activation (rescue from dofetilide block), less the hit threshold, % at 10 µM; CHO-hERG, FluxOR thallium flux, dofetilide IC70 present; AID 1511; actives 0.51% (n = 310,000);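 active = activation above the mean of controls blocked by dofetilide plus 5 SD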;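 also: thallium influx through hERG after potassium depolarization seen as dye fluorescence rise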
KCC2 mod – modulates chloride dependent transport by human KCC2; Q9H2X9; KCC2 cells, thallium flux FluoZin-2 fluorescence; B-score of Tl+ flux slope (higher = more flux/activation; lower = inhibition) at 10 µM; actives 2.2% (n = 190,000);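 active = thallium flux slope and its plate-corrected score both differing from the plate sample mean at a set confidence after two filtering rounds, in either direction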;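 also: slope of fluorescence scaled to starting intensity during 10 to 20 s after thallium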
KCNQ1 act – potentiators or activators of human KCNQ1 potassium channel | P51787 | CHO-K1 KCNQ1, thallium flux FluxOR fluorescence; hits give high values | B-score at 10 µM | actives 0.35% (n = 310,000) | AID 2648;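 active = fluorescence ratio B-score, a plate-corrected score, at least three library SD, with initial intensity B-score within 5 SD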
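Test system: CHO-K1 cells stably expressing KCNQ1 / Medium: assay buffer / Also added: depolarizing K+/Tl+ stimulus, K2SO4 and Tl2SO4 each 12.5 mM in 5x stock / Incubation: 90 min dye loading and 20 min compound exposure, both at room temperature / Signal: thallium influx via FluxOR fluorescence, kinetic imaging / Evaluation: B score of baseline-normalized fluorescence ratio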
KCC2 secondary – confirmation of human KCC2 transport modulators; shares compounds with KCC2 mod; HEK293-KCC2, thallium flux, FluoZin2 fluorescence; hits give high values; normalised thallium flux (F/F0 slope) at 10 µM; actives 15% (n = 3,700);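 active = thallium flux slope above the same plate's solvent-only control mean plus 3 SD; inconclusive = the two replicate wells disagree; inactive = no significant difference from solvent-only control wells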
KCC2 bumet counter – thallium flux despite bumetanide block in KCC2 cells, secondary assay 3 | shares compounds with KCC2 mod | HEK293-KCC2 + bumetanide/ouabain, thallium flux FluoZin2; hits give high values | normalized thallium flux at 10 µM | actives 49% (n = 3,700) | AID 1714;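 active = thallium entry rate above the same plate's blocked-transporter control wells by more than 3 SD; inconclusive = the two repeat wells disagree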;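 also: raw slope of fluorescence over initial fluorescence between 10 and 20 s after thallium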
KCC2 sec2 – confirmation of human KCC2 transport modulators; actives 23% (n = 3,700); shares compounds with KCC2 mod; normalized thallium flux at 10 µM; HEK293-KCC2, thallium flux FluoZin2 fluorescence; actives lie on both sides; F/F0 rise rate, 10–20 s post-thallium;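 active = thallium flux slope more than 3 SD above or below the plate's solvent-only control mean, mostly below; inconclusive = the two repeat wells disagreed; inactive = no significant shift from solvent-only controls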;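 also: raw slope with 0.1% DMSO as baseline and bumetanide as block control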
HEK293 Tl flux – counter-screen for KCC2 modulators: effect in parental HEK293 cells. shares compounds with KCC2 mod. thallium flux FluoZin2, ouabain; baseline-ratio fluorescence slope, 10–20 s after thallium. thallium flux rate (normalised fluorescence) at 10 µM. actives 46% (n = 3,700). AID 1716;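 active = thallium flux rate significantly above the same plate's solvent-only control wells, beyond their mean plus 3 SD; inconclusive = the two replicate wells gave conflicting results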
KCC2 retest ouab – KCC2 (human) modulation, ouabain retest; shares compounds with KCC2 mod; HEK293-KCC2, thallium flux FluoZin2 fluorescence; bidirectional: low = inhibitor, high = activator; raw Tl+ flux slope (below DMSO = inhibition, above = activation) at 10 µM; actives 48% (n = 3,700); AID 1717;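 active = thallium flux slope beyond 3 SD from same-plate DMSO control mean in most replicates, usually higher, sometimes lower; inconclusive = repeat tests gave conflicting results; inactive = no significant difference from controls in most replicates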;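 also: slope of initial-normalized fluorescence between seconds 10 and 20 after thallium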
HEK counter2 – counter-screen for KCC2 modulators: effect in parental HEK293 cells | shares compounds with KCC2 mod | thallium flux FluoZin-2 fluorescence slope | thallium flux slope at 10 µM | actives 33% (n = 3,700) | AID 1718;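 active = thallium flux slope above the same plate's solvent-control mean plus 3 SD in both duplicate wells; inconclusive = duplicate wells that disagreed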;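 also: run without ouabain in cells lacking the KCC2 cotransporter; slope of fluorescence scaled to its starting value between 10 and 20 s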
* marks the source's active call; other numbers are inactive results; i = inactive; ? = inconclusive; . = no result given.

SMILES	KCNQ1 inh	AI-2 QS modul	SUMO Mot1 rescue	hERG protect	KCC2 mod	KCNQ1 act	KCC2 secondary	KCC2 bumet counter	KCC2 sec2	HEK293 Tl flux	KCC2 retest ouab	HEK counter2
Cc1cc(Cl)ccc1OCc1n[nH]c(=S)n1C1CCCCC1	i	49.6	36.5	-8.7	15.6*	i	0.0072	0.0409*	0.0488*	0.0403*	0.0365*	0.0312*
O=C(COC(=O)C1CCN(c2ccc(C(F)(F)F)cn2)CC1)c1ccccc1Cl	i	17.9	-21.5	-15.6	.	i	.	.	.	.	.	.
CNS(=O)(=O)c1cc(-c2nnc(N3CCOCC3)c3ccccc23)ccc1C	i	18.7	-17.6	-9.5	.	i	.	.	.	.	.	.
Cc1nc(NC(=O)/C=C/c2ccccc2)sc1C(=O)N1CCCCC1	i	-9.6	4.1	-9.3	-0.256	i	.	.	.	.	.	.
Cc1ccc(-c2ccc(=O)[nH]n2)cc1	i	12.3	-5.5	-7.9	0.555	i	.	.	.	.	.	.
O=C1NC(=S)SC1=C1CCCC1	i	26.3	-0.8	0.3	17.7*	i	0.00656	0.0283*	0.0425*	0.0286*	0.0368*	0.0319*
CC1=C(C(=O)OCCBr)C(c2cccc3ccccc23)NC(=O)N1 (configuration not stated)	i	11.9	-6.5	-5.2	.	i	.	.	.	.	.	.
CC(C)Cn1nc(NC(=O)c2cccs2)c2cc3ccccc3nc21	i	23.9	-16.7	-8.2	-1.38	i	.	.	.	.	.	.
CC(/C=C/c1ccccc1)=N\NC(=S)NC(C)C	i	-12.5	-11.6	-9.1	8.02*	i	0.00683	0.0181*	0.0304	0.0171*	?	0.0136*
NS(=O)(=O)c1cccc(NC(=O)CSc2nc3ccccc3[nH]2)c1	i	39.8	8.7	-10.7	0.186	i	.	.	.	.	.	.
O=C(Nc1nnc(-c2ccccc2)o1)Nc1ccccc1Cl	i	17.9	0.8	-11.0	19.6*	i	?	0.0318*	0.0382	?	0.0364*	?
S=c1[nH]nc(C2CCCCC2)n1/N=C/C=C/c1ccccc1	i	-92.4*	227.9	-4.1	7.74*	i	0.00677	0.0369*	0.0459*	0.0337*	0.0318*	0.0309*
CSc1ccc(/C=C(\C#N)C(=O)Nc2cccc(C)c2)cc1	i	17.2	-12.5	-6.2	-0.0388	i	.	.	.	.	.	.
CCCCN(CC)S(=O)(=O)c1ccc(C(=O)Nc2nnc(-c3cccs3)o2)cc1	i	67.2	-16.5	-4.5	22.5*	i	0.016*	0.0749*	0.0294	0.0361*	0.0504*	0.011*
O=C(CSc1nnnn1-c1ccc(Cl)cc1)N1CCc2ccccc2C1	i	21.9	-2.2	-8.9	.	i	0.00559	?	0.0248*	0.00715	?	0.00994
CCOc1ccc(OCC)c(NC(=O)C2CCCN(c3nc(C)cc(C)n3)C2)c1 (configuration not stated)	i	16.2	-5.2	-12.3	-3.75*	i	0.00604	0.00409	?	0.00572*	0.0139*	?
Clc1ccc(Cn2cccn2)cn1	i	19.1	-3.3	-0.4	1.11	i	.	.	.	.	.	.
COCCN(C(=O)CSc1nc2ccccc2c(=O)n1CC(C)C)c1c(N)n(Cc2ccccc2)c(=O)[nH]c1=O	i	12.9	-4.0	-6.0	13.4*	i	0.0118*	0.0539*	0.0375	0.024*	0.05*	0.016*
Oc1c(Cl)cc(Cl)c2cccnc12	i	?	.	-6.8	87.5*	i	0.0194*	0.119*	0.0472*	0.098*	0.0956*	0.0318*
CC(C)CCOC(=O)C[N+](C)(C)CCOC1CC2CCC1(C)C2(C)C (configuration not stated)	i	32.7	-8.0	-11.8	0.732	i	.	.	.	.	.	.
N#CC(C#N)=C1NC2(CCCCC2)Cc2ccccc21	i	9.4	-0.4	-6.6	-1.08	i	.	.	.	.	.	.
NS(=O)(=O)c1ccc(NC(=O)COC(=O)c2cnccn2)cc1	i	3.4	11.0	-4.5	0.104	i	.	.	.	.	.	.
COc1ccc(C(=O)CC(=O)c2ccccc2O)cc1OC	i	5.6	3.7	-6.3	7.13*	i	0.00754	0.0111*	0.0373	0.0126*	0.0234	0.0107
CCN(CC)CCNC(=O)c1ccc(NC(=O)C2CCN(c3ncnc4sc(C)c(C)c34)CC2)cc1	i	12.7	-9.2	-9.2	.	i	.	.	.	.	.	.
Cc1nc2c(c(=O)n1CCC1=CCCCC1)c1nc3ccccc3nc1n2/N=C/c1ccco1	i	13.4	-9.9	-19.8	-5.85*	i	0.0062	0.00456	0.0289	0.00734	0.0186	0.0114
CC1Cc2ccccc2N1C(=O)CN(C)S(=O)(=O)c1cccc2cccnc12 (configuration not stated)	i	16.6	3.8	-3.6	.	i	0.00558	0.00549	0.0227*	0.00724	?	0.0105
CCOCCCn1c(=S)[nH]c2cc3c(cc2c1=O)OCO3	i	9.1	-3.7	-12.2	5.65*	i	?	0.0427*	0.0352	0.0189*	0.0397*	?
NC(=S)Nc1nc2ccccc2s1	i	23.3	-6.9	-3.5	102*	8*	0.0411*	0.0869*	0.0508*	0.0573*	0.0563*	0.0607*
CCCCn1nnc(NC(=O)c2ccc(-c3cccc(Cl)c3)o2)n1	i	18.6	-0.1	-9.5	-2.2	i	.	.	.	.	.	.
Cc1ccc(/C=N/NC(=O)c2cccc([N+](=O)[O-])c2)o1	i	8.0	16.3	-8.4	5.51*	i	0.0104	0.0106*	0.0333	0.0121*	0.0227	0.0115

Screening data as filed in PubChem BioAssay.
